Compounds with a hit are over-represented: about 3.3% of the library has one in this group of screens.
KCC2 mod: modulators of human KCC2 chloride dependent transport; B-score of Tl+ flux slope (higher = more flux/activation; lower = inhibition) at 10 µM; KCC2 cells, thallium flux FluoZin-2 fluorescence; Q9H2X9; 190,000 tested, 2.2% active;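 active means thallium flux slope and its plate-corrected score both differing from the plate sample mean at a set confidence after two filtering rounds, in either direction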;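 further: slope of fluorescence scaled to starting intensity during 10 to 20 s after thallium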
ROMK mod: modulates human ROMK potassium channel activity. Tet-inducible ROMK, thallium flux fluorescence; actives lie on both sides. B-score at 10 µM. 130,000 tested, 2% active;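 active means signal ratio slope over the read window, or its plate-corrected B-score, at least 3 SD from the plate mean, either direction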;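 further: B-score of the F/F0 ratio slope over 7 to 12 s after thallium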
ABCG2 inh: inhibitors of human ABCG2 transporter, ABCB1 counter-screen; Q9UNQ0; inhibition, % at 6.6 µM; 190,000 tested, 0.1% active; IgMXP3 cells, JC-1 efflux, flow cytometry; AID 1325;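 active means inhibition above 80%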;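 further: 0% = DMSO and 100% = nicardipine control wells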
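Test system: IgMXP3 cells (ABCG2) mixed with DDAO far-red-labelled CCRF-Adr cells (ABCB1). Reagent: JC-1 transporter substrate. Compound dosing: single test compound dose, 6.6 µM final. Times: 10 min compound exposure, 25 °C. Detection: flow cytometry of retained JC-1 fluorescence. Read-out basis: efflux inhibition in percent versus controls. Controls: nicardipine and DMSO wells.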
PMI act satM6P: PMI (human) activation, high substrate | P34949 | coupled PMI enzyme assay, resazurin fluorescence, 20 min; hits give high values; 1 = untreated enzyme, 0 = substrate-free blank | activation factor at 20 µM | 190,000 tested, 0.34% active | AID 1216;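 active means activation factor of 2 or more at 20 µM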
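Technique: Diaphorase-driven resazurin-to-resorufin fluorescence, excitation 544, emission 590 nm | Assay system: Human PMI in coupled enzyme assay | Times: Enzyme reaction with compound 20 min at room temperature | Medium: HEPES-buffered pH 7.4 with magnesium and detergent | Reagent: Mannose-6-phosphate 1.0 mM (near-saturating) plus 0.22 mM NADP+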
PMI activator: increases human mannose-6-phosphate isomerase activity; activation factor at 20 µM; 190,000 tested, 0.005% active; purified human PMI, coupled resazurin fluorescence, 20 min; hits give high values; 1 = vehicle control, 0 substrate-free wells; P34949;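 active means activation factor of 2 or more at 20 µM, relative to plate controls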
ABCB1 inh: inhibitors of human ABCB1 transporter, ABCG2 counter-screen | P08183 | CCRF-Adr cells, JC-1 efflux, flow cytometry | inhibition, % at 6.6 µM | 190,000 tested, 0.067% active | AID 1326; in the data active means inhibition above about 40%;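 further: 0% = vehicle and 100% = reference inhibitor; higher value means more JC-1 retained so stronger ABCB1 efflux block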
ROMK hit retest: retested hit modulating human ROMK potassium channel. shares compounds with ROMK mod. ROMK thallium flux, fluorescence ratio; hits give low values. normalized thallium flux (F/F0 slope) at 10 µM. 3,000 tested, 54% active. AID 1917;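 active means Flux at 10 µM at least 3 SD below or above vehicle control mean in one or both replicates; inconclusive means no clear call, values can overlap the other calls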
Numbers without * were called inactive; ? = inconclusive; · = not tested or not shown.

SMILES	KCC2 mod	ROMK mod	ABCG2 inh	PMI act satM6P	PMI activator	ABCB1 inh	ROMK hit retest
Cc1cc2ncn(CC3CC3(Cl)Cl)c2cc1C (configuration not stated)	0.547	·	6.0	1	0.9	0.6	·
Cc1ccc(NC(=O)CCNS(=O)(=O)c2cccc3nonc23)cc1Cl	-0.875	0.198	13.0	0.9	1	1.0	·
COc1cc(/C=N/n2cc(-c3ccccc3)[nH]c2=S)cc(OC)c1O	0.333	·	·	·	·	·	·
O=C(c1ccc2c(=O)n3c(nc2c1)CCCCC3)N1CCc2ccccc21	-2.2	0.0188	·	·	·	·	·
O=C1c2ccccc2C(=O)N1c1ncc(Cc2ccc(Cl)cc2)s1	-0.88	1.81	7.9	1	0.9	1.3	·
Cc1ccccc1OCC(O)Cn1c(=N)n(Cc2ccccc2)c2ccccc21 (configuration not stated)	1.37	-4.65*	·	·	·	·	0.0497*
COc1ccc(CN(C(=O)c2cc(=O)c3cc(C)cc(C)c3o2)C2CCS(=O)(=O)C2)cc1 (configuration not stated)	-0.366	·	·	·	·	·	·
O=C(CNS(=O)(=O)c1ccc(Br)s1)NC1CCCc2ccccc21 (configuration not stated)	-1.31	-3.81*	7.0	1	1.1	0.9	0.0668*
CCN(C(=O)COC(=O)c1cc(-c2cccc3ccccc23)nc2ccccc12)C1CCS(=O)(=O)C1 (configuration not stated)	-0.722	-0.648	8.0	1	0.9	7.5	·
CC/C(=C\c1oc2cc3ccccc3cc2[n+]1CC)Nc1ccccc1	·	·	3.5	0.8	1.2	1.5	0.0549*
O=C1CC2c3ccccc3C1C1C(=O)N(CCc3ccccc3)C(=O)C21 (configuration not stated)	·	·	0.1	1	0.9	0.6	·
CN1CCN(c2ccc([N+](=O)[O-])cc2/C=N/NC(=O)c2cccc([N+](=O)[O-])c2)CC1	-0.749	-2.26*	17.2	1.1	1.1	19.0	0.0585*
COc1ccc(S(=O)(=O)N2CCOCC2)cc1NC(=O)Cn1nnc2ccccc2c1=O	0.711	0.151	10.1	0.9	0.9	-0.3	·
O=C(Nc1ccc(N2CCN(c3ncccc3C(F)(F)F)CC2)nc1)c1cccs1	-1.73	·	·	·	·	·	0.0738
CCOC(=O)c1[nH]c(C)c(C(=O)N2CCc3ccccc32)c1C	-0.77	3.22*	2.2	1.1	1.1	0.5	0.0817
COC(=O)C1=C(C(=O)OC)[C@@H]2N(Cc3ccccc3)c3ccccc3[C@@]23C[C@@H](C(=O)OC)N(C(=O)c2cccs2)C3=N1	-1.28	·	·	·	·	·	·
Cc1cccc(CSc2ncnc3c2cnn3Cc2ccccc2)c1	-0.242	-0.337	3.1	0.9	0.8	0.5	·
O=C(CCC1N=C2c3ccccc3N=C(SCc3ccc(Cl)cc3)N2C1=O)NCc1ccco1 (configuration not stated)	·	-4.15*	-4.8	0.9	0.9	0.9	0.0612*
Cc1oc(-c2ccccc2F)nc1CN1CCC(C(=O)NC2CCCCCCC2)CC1	-0.281	-4.6*	1.7	0.9	0.9	0.7	0.058*
CCOc1cc(C(=O)Nc2ccc(N3CCOCC3)cc2)cc(Br)c1OC	-0.0811	3.82*	33.3	0.9	1	0.0	0.0806
Cc1ccc(-n2c(Cl)c(Cl)nc(Cl)c2=O)cc1	-1.67	-4.72*	-0.5	0.9	1	-0.1	0.0471*
COC(=O)C1CCN(c2cnccn2)CC1	·	·	-1.6	1	0.9	0.7	0.0776
COc1cccc(C2C(C(=O)c3sc(C)nc3C)=C(O)C(=O)N2CCN(C)C)c1OC (configuration not stated)	·	·	·	1.1	1	·	·
COC(=O)c1ccc(CSc2nc3ccccc3c(=O)n2Cc2ccco2)o1	-1.26	·	5.9	0.9	0.9	2.1	·
O=C(O)c1cc(N/N=C/c2ccc3c(c2)OCO3)ccc1Cl	-0.395	-0.5	1.7	1.2	1.4	0.4	·
SMILES	KCC2 mod	ROMK mod	ABCG2 inh	PMI act satM6P	PMI activator	ABCB1 inh	ROMK hit retest
CN(C)CCCNC(=O)/C(=C\c1ccc(-c2ccc(Br)cc2)o1)NC(=O)c1ccccc1	-1.3	-3.9*	-0.1	1	0.9	-0.1	0.0539*
CCCCCCCCCC[n+]1cccc2c3ccccc3ccc21	-1.91	·	0.4	1.2	1.1	0.2	0.0352*
O=C(COC(=O)/C=C/c1ccc(S(=O)(=O)N2CCOCC2)cc1)NCc1ccc(F)cc1	-0.104	5.03*	-0.2	1	0.9	-0.2	0.0902
Cc1cc(C)cc(NC(=O)N2CCCC2C(=O)Nc2ccc(-n3cnnn3)c(C)c2)c1 (configuration not stated)	-0.595	·	2.3	0.9	0.9	0.2	0.0756
CCOc1c(Cl)cc(C(=O)Nc2ccccc2C(=O)O)cc1Cl	-1.92	-3.62*	0.6	1	1	0.0	0.0544*
COc1cc(C(=O)NC(C(=O)Nc2cccc(C(C)=O)c2)C(C)C)cc(OC)c1OC (configuration not stated)	-0.537	0.909	0.7	1	1	0.2	·
Cc1cccc(C)c1-n1c(C)cc(/C=N/NC(N)=S)c1C	-0.423	2.82*	3.5	1.2	1.1	0.5	0.0814
COc1ccc(/C=C/C(=O)c2cc(Br)ccc2OC(=O)c2ccco2)cc1OC	-0.16	2.16	17.8	1.1	1.1	4.0	0.0832
C/C(=N\Nc1nc2c(s1)CCCC2)c1ccccc1	0.277	1.33	-0.8	1.8	1.5	-0.1	·
CC(c1cccs1)N(Cc1ccco1)C(=S)Nc1ccccc1Cl (configuration not stated)	-0.00662	-0.347	-0.7	1	1	-0.3	·
O=C(CSCc1ccc(F)cc1)NCc1ccc(F)cc1	-1.23	2.97*	3.2	1.1	1.1	0.8	0.0788
Cc1cc2nnc(SCC(=O)N3CCCCC3)n2c(N)n1	0.819	1.31*	-1.5	0.9	0.9	-0.1	0.0835
COc1ccccc1-c1cc(C(F)(F)F)nc(S(=O)(=O)CCCC(=O)N2CCOCC2)n1	·	-3.39*	-0.5	1.1	1	0.0	?
COc1ccc(CN(C)Cc2nc(Cc3cccc(F)c3)no2)c2cccnc12	-0.384	-1.59*	0.8	1	1	0.2	?
c1ccc(CCNc2ncnc3ccccc23)cc1	0.748	-3.71*	2.1	0.9	1	0.3	0.0756
O=C(NN=C1C2CC3CC1CC(Cl)(C3)C2)c1ccccn1	0.702	1.38	0.9	0.9	1	0.4	·
NC/C(=N\O)c1ccc(Cl)cc1Cl	·	-4.5*	0.3	0.9	1	0.3	0.0561*
C=CCNc1sc(C(=O)c2ccc(Br)s2)c(N)c1C#N	-3.07	-3.59*	-1.1	1	1	-0.4	0.0558*
COc1cc(/C=C2/C(=O)NN(c3ccc(Cl)cc3)C2=O)ccc1OC(=O)c1ccco1	-0.645	-3.3*	-3.7	1.2	1.1	-0.7	0.0708
COc1ccc(/C=C2\SC(=S)NC2=O)cc1OS(=O)(=O)c1ccc(NC(C)=O)cc1	-2.83	-0.242	-2.9	1.3	1.2	-1.0	·
